Source: ChEMBL document CHEMBL1140400, “Synthesis and anthelmintic properties of arylquinolines with activity against drug-resistant nematodes” (2005)

Key:
Type in all cases: functional
[1] = test system: Haemonchus contortus; test: Lethal dose against Haemonchus contortus CAVR (ivermectin resistant) using NemaTox assay
Procedure, shortened: (§1)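 Larval development assay in agar matrix: 80–100 nematode eggs per well with compound at twofold serial dilutions from 100 μg/mL downward; wells supplemented with nutrient medium, incubated at 26 °C until control larvae reached the L3 stage. Day 5 qualitative larval assessment; LD99 taken as lowest concentration inhibiting development in 99% of larvae present.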

[2] = test system: Haemonchus contortus; test: Lethal dose against Haemonchus contortus VSRG (benzimidazole resistant) using NemaTox assay; procedure, shortened: as §1
[3] = test system: Haemonchus contortus; test: Lethal dose against Haemonchus contortus Lawes ( levamisole and benzimidazole resistant) using NemaTox assay; procedure, shortened: as §1
[4] = test system: Haemonchus contortus; test: Lethal dose against Haemonchus contortus using NemaTox assay; procedure, shortened: as §1
[5] = test system: Teladorsagia circumcincta; test: Lethal dose against Ostertagia circumcincta using NemaTox assay; procedure, shortened: as §1
[6] = test system: Trichostrongylus colubriformis; test: Lethal dose against Trichostrongylus colubriformis using NemaTox assay; procedure, shortened: as §1
[7] = test system: Haemonchus contortus; test: Lethal dose against Haemonchus contortus (susceptible) using NemaTox assay; procedure, shortened: as §1

Row | Compound | LD99 [1] [µg/mL] | LD99 [2] [µg/mL] | LD99 [3] [µg/mL] | LD99 [4] [µg/mL] | LD99 [5] [µg/mL] | LD99 [6] [µg/mL] | LD99 [7] [µg/mL]
1 | COc1cc(OC)c2cc(-c3ccccc3)ccc2n1 | 3.1 | 3.1 | 3.1 | 3.1 | 3.1 | 6.3 | 3.1
2 | COc1nc2ccccc2c(OC)c1-c1ccccc1 |  |  |  | 25 |  |  | 
3 | COc1cc(OC)c2cccc(-c3ccccc3)c2n1 | 3.1 | 4.4 | 6.3 | 12.5 | 6.3 | 50 | 6.3
4 | COc1cc(OC)c2c(C)cc(C)cc2n1 |  |  |  | 25 |  |  | 
5 | c1ccc([C@H]2CN3CCSC3=N2)cc1 [LEVAMISOLE] | 0.78 | 1.6 | >100 |  |  |  | 1.6
6 | COc1ccc(-c2cccc3c(OC)cc(OC)nc23)cc1 | 3.1 | 6.3 | 3.1 | 12.5 | 3.1 | 6.3 | 6.3
7 | c1ccc2[nH]c(-c3cscn3)nc2c1 [THIABENDAZOLE] | 0.16 | 5 | 5 |  |  |  | 0.16
8 | COc1cc(Cl)nc2ccccc12 |  |  |  | 25 |  |  | 
9 | COc1cc(OC)c2cc(Cl)ccc2n1 | 6.3 | 13 | 8.8 | 12.5 | 13 | 25 | 13
10 | COc1ccc(-c2ccc3nc(OC)cc(OC)c3c2)cc1 | 1.6 | 2.2 | 1.6 | 3.1 | 3.1 | 3.1 | 3.1
